Data as given in ChEMBL document CHEMBL3244142, “Antifungal properties of 2-bromo-3-fluorosuccinic acid esters and related compounds” (1977).
≈ marks a conversion by molar mass, not a printed value. Where a name gives a salt, the structure may show the parent alone. Calls of active or inactive are those of the source. No cut-off for these calls is given here.

Columns and labels:
[1] = test system: Aspergillus niger; assay: Antifungal activity against Aspergillus niger ATCC 1004 at <100 ug/ml at pH 5.6 after 5 days in presence of 10% beef serum; type: functional, organism-based
Procedure, shortened: (§1)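 Agar-dilution MIC in Sabouraud dextrose agar at pH 5.6 or 7.0, with or without 10% beef serum. Plates were incubated at 28 °C for 5 days. MIC is the lowest concentration (µg/mL) giving 100% inhibition. Steps were 1 µg/mL up to 10, 2 µg/mL from 10–20, and 10 µg/mL from 20–100; 100 µg/mL was the top level, and no inhibition there is scored as >100.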

[2] = test system: Aspergillus niger; assay: Antifungal activity against Aspergillus niger ATCC 1004 at <100 ug/ml at pH 7 after 5 days in absence of 10% beef serum; type: functional, organism-based; procedure, shortened: as §1
[3] = test system: Aspergillus niger; assay: Antifungal activity against Aspergillus niger ATCC 1004 at <100 ug/ml at pH 7 after 5 days in presence of 10% beef serum; type: functional, organism-based; procedure, shortened: as §1
[4] = test system: Trichophyton mentagrophytes; assay: Antifungal activity against Trichophyton mentagrophytes ATCC 9129 at pH 5.6 after 5 days in absence of 10% beef serum; type: functional; settings: Trichophyton mentagrophytes, ATCC 9129, 120 h; read-out: MIC; procedure, shortened: as §1
[5] = test system: Trichophyton mentagrophytes; assay: Antifungal activity against Trichophyton mentagrophytes ATCC 9129 at pH 5.6 after 5 days in presence of 10% beef serum; type: functional; settings: Trichophyton mentagrophytes, ATCC 9129, 120 h; read-out: MIC; procedure, shortened: as §1
[6] = test system: Trichophyton mentagrophytes; assay: Antifungal activity against Trichophyton mentagrophytes ATCC 9129 at pH 7 after 5 days in absence of 10% beef serum; type: functional; settings: Trichophyton mentagrophytes, ATCC 9129, 120 h; read-out: MIC; procedure, shortened: as §1
[7] = test system: Trichophyton mentagrophytes; assay: Antifungal activity against Trichophyton mentagrophytes ATCC 9129 at <100 ug/ml at pH 7 after 5 days in presence of 10% beef serum; type: functional, organism-based; procedure, shortened: as §1
[8] = test system: Aspergillus niger; assay: Antifungal activity against Aspergillus niger ATCC 1004 at <100 ug/ml at pH 5.6 after 5 days in absence of 10% beef serum; type: functional, organism-based; procedure, shortened: as §1
[9] = test system: Mucor mucedo; assay: Antifungal activity against Mucor mucedo ATCC 7941 at pH 7 after 20 h in absence of 10% beef serum; settings: ATCC 7941, 20 h
[10] = test system: Mucor mucedo; assay: Antifungal activity against Mucor mucedo ATCC 7941 at pH 5.6 after 20 h in absence of 10% beef serum; settings: ATCC 7941, 20 h
[11] = test system: Mucor mucedo; assay: Antifungal activity against Mucor mucedo ATCC 7941 at pH 5.6 after 20 h in presence of 10% beef serum; settings: ATCC 7941, 20 h
[12] = test system: Mucor mucedo; assay: Antifungal activity against Mucor mucedo ATCC 7941 at <100 ug/ml at pH 7 after 20 h in presence of 10% beef serum
[13] = test system: Candida albicans; assay: Antifungal activity against Candida albicans ATCC 10231 at <100 ug/ml at pH 7 after 20 h in absence of 10% beef serum
[14] = test system: Candida albicans; assay: Antifungal activity against Candida albicans ATCC 10231 at <100 ug/ml at pH 7 after 20 h in presence of 10% beef serum
[15] = test system: Candida albicans; assay: Antifungal activity against Candida albicans ATCC 10231 at <100 ug/ml at pH 5.6 after 20 h in absence of 10% beef serum
[16] = test system: Candida albicans; assay: Antifungal activity against Candida albicans ATCC 10231 at <100 ug/ml at pH 5.6 after 20 h in presence of 10% beef serum
[17] = test system: Trichophyton mentagrophytes; assay: Antifungal activity against Trichophyton mentagrophytes ATCC 9129 at pH 7 after 5 days in presence of 10% beef serum; type: functional; settings: Trichophyton mentagrophytes, ATCC 9129, 120 h; read-out: MIC; procedure, shortened: as §1
[18] = test system: Mucor mucedo; assay: Antifungal activity against Mucor mucedo ATCC 7941 at pH 7 after 20 h in presence of 10% beef serum; settings: ATCC 7941, 20 h
[19] = test system: Candida albicans; assay: Antifungal activity against Candida albicans ATCC 10231 at pH 7 after 20 h in absence of 10% beef serum; settings: ATCC 10231, 20 h
[20] = test system: Candida albicans; assay: Antifungal activity against Candida albicans ATCC 10231 at pH 7 after 20 h in presence of 10% beef serum; settings: ATCC 10231, 20 h
[21] = test system: Candida albicans; assay: Antifungal activity against Candida albicans ATCC 10231 at pH 5.6 after 20 h in absence of 10% beef serum; settings: ATCC 10231, 20 h
[22] = test system: Candida albicans; assay: Antifungal activity against Candida albicans ATCC 10231 at pH 5.6 after 20 h in presence of 10% beef serum; settings: ATCC 10231, 20 h
[23] = test system: Aspergillus niger; assay: Antifungal activity against Aspergillus niger ATCC 1004 at pH 5.6 after 5 days in presence of 10% beef serum; type: functional; settings: Aspergillus niger, ATCC 1004, 120 h; read-out: MIC; procedure, shortened: as §1
[24] = test system: Aspergillus niger; assay: Antifungal activity against Aspergillus niger ATCC 1004 at pH 7 after 5 days in absence of 10% beef serum; type: functional; settings: Aspergillus niger, ATCC 1004, 120 h; read-out: MIC; procedure, shortened: as §1
[25] = test system: Aspergillus niger; assay: Antifungal activity against Aspergillus niger ATCC 1004 at pH 5.6 after 5 days in absence of 10% beef serum; type: functional; settings: Aspergillus niger, ATCC 1004, 120 h; read-out: MIC; procedure, shortened: as §1
[26] = test system: Mucor mucedo; assay: Antifungal activity against Mucor mucedo ATCC 7941 at <100 ug/ml at pH 7 after 20 h in absence of 10% beef serum
[27] = test system: Mucor mucedo; assay: Antifungal activity against Mucor mucedo ATCC 7941 at <100 ug/ml at pH 5.6 after 20 h in absence of 10% beef serum
[28] = test system: Mucor mucedo; assay: Antifungal activity against Mucor mucedo ATCC 7941 at <100 ug/ml at pH 5.6 after 20 h in presence of 10% beef serum

| SMILES | inhibition [1] | inhibition [2] | inhibition [3] | MIC [4] | MIC [5] | MIC [6] | inhibition [8] | MIC [9] | MIC [11] | inhibition [12] | inhibition [13] | inhibition [14] | inhibition [15] | inhibition [16] | MIC [17] | MIC [19] | MIC [21] | inhibition [26] | inhibition [27] | inhibition [28] | also measured |
| --- | --- | --- | --- | --- | --- | --- | --- | --- | --- | --- | --- | --- | --- | --- | --- | --- | --- | --- | --- | --- | --- |
| COC(=O)/C=C(/F)C(=O)OC | inactive | inactive | inactive | 6 µg/mL (≈ 37 µM) | 8 µg/mL | 50 µg/mL (≈ 308 µM) | inactive | 40 µg/mL (≈ 247 µM) | 20 µg/mL | inactive | inactive | inactive | inactive | inactive | – | – | – | – | – | – | inhibition [7]: inactive; MIC [10]: 14 µg/mL (≈ 86.4 µM) |
| COC(=O)CC(F)C(Br)C(=O)OC (stereo not drawn) | inactive | inactive | inactive | 16 µg/mL (≈ 62.2 µM) | 18 µg/mL | 16 µg/mL (≈ 62.2 µM) | inactive | 40 µg/mL (≈ 156 µM) | 50 µg/mL | – | – | – | – | – | 40 µg/mL | 90 µg/mL (≈ 350 µM) | 90 µg/mL (≈ 350 µM) | – | – | – | MIC [18]: 60 µg/mL; MIC [20]: 90 µg/mL; MIC [22]: 90 µg/mL |
| CCCCOC(=O)[C@H](F)[C@@H](Br)C(=O)OCCCC (relative stereo) | inactive | inactive | inactive | < 1 µg/mL | 30 µg/mL | 30 µg/mL (≈ 91.7 µM) | inactive | 14 µg/mL (≈ 42.8 µM) | 80 µg/mL | inactive | – | – | – | – | 50 µg/mL | 30 µg/mL (≈ 91.7 µM) | 20 µg/mL (≈ 61.1 µM) | – | – | – | MIC [20]: 90 µg/mL; MIC [22]: 80 µg/mL |
| CCCOC(=O)[C@H](F)[C@@H](Br)C(=O)OCCC (relative stereo) | – | – | inactive | < 1 µg/mL | 12 µg/mL | 2 µg/mL (≈ 6.69 µM) | – | 5 µg/mL (≈ 16.7 µM) | 18 µg/mL | – | – | – | – | – | 16 µg/mL | 4 µg/mL (≈ 13.4 µM) | 3 µg/mL (≈ 10 µM) | – | – | – | MIC [23]: 40 µg/mL; MIC [24]: 40 µg/mL (≈ 134 µM); MIC [25]: 30 µg/mL (≈ 100 µM); MIC [18]: 20 µg/mL; MIC [20]: 16 µg/mL; MIC [22]: 16 µg/mL |
| CCCCOC(=O)[C@@H](F)[C@@H](Br)C(=O)OCCCC (relative stereo) | inactive | inactive | inactive | 3 µg/mL (≈ 9.17 µM) | 20 µg/mL | 4 µg/mL (≈ 12.2 µM) | inactive | 20 µg/mL (≈ 61.1 µM) | 30 µg/mL | – | – | – | – | – | 30 µg/mL | 40 µg/mL (≈ 122 µM) | 9 µg/mL (≈ 27.5 µM) | – | – | – | MIC [18]: 50 µg/mL; MIC [20]: 50 µg/mL; MIC [22]: 20 µg/mL |
| COC(=O)/C=C\C(=O)OC [DIMETHYL MALEATE] | inactive | inactive | inactive | 40 µg/mL | 50 µg/mL | 30 µg/mL | inactive | – | – | inactive | inactive | inactive | inactive | inactive | 60 µg/mL | – | – | inactive | inactive | inactive | – |
| CCCCOC(=O)/C=C\C(=O)OCCCC | inactive | inactive | inactive | 8 µg/mL (≈ 35 µM) | 30 µg/mL | 30 µg/mL (≈ 131 µM) | inactive | – | – | inactive | inactive | inactive | inactive | inactive | 50 µg/mL | – | – | inactive | inactive | inactive | – |
| CCCOC(=O)/C=C\C(=O)OCCC | inactive | inactive | inactive | 14 µg/mL (≈ 69.9 µM) | 40 µg/mL | 50 µg/mL (≈ 250 µM) | inactive | – | – | inactive | inactive | inactive | inactive | inactive | 60 µg/mL | – | – | inactive | inactive | inactive | – |
| CCOC(=O)/C=C\C(=O)OCC [DIETHYL MALEATE] | inactive | inactive | inactive | 50 µg/mL | 60 µg/mL | 90 µg/mL | inactive | – | – | inactive | inactive | inactive | inactive | inactive | 100 µg/mL | – | – | inactive | inactive | inactive | – |
| CCCOC(=O)/C=C/C(=O)OCCC | inactive | inactive | inactive | 6 µg/mL (≈ 30 µM) | 50 µg/mL | 30 µg/mL (≈ 150 µM) | inactive | 70 µg/mL (≈ 350 µM) | – | inactive | – | inactive | – | inactive | – | 70 µg/mL (≈ 350 µM) | 70 µg/mL (≈ 350 µM) | – | – | inactive | inhibition [7]: inactive; MIC [10]: 60 µg/mL (≈ 300 µM) |
| CCCCOC(=O)/C=C/C(=O)OCCCC | inactive | inactive | inactive | 7 µg/mL (≈ 30.7 µM) | 60 µg/mL | 30 µg/mL (≈ 131 µM) | inactive | – | – | inactive | inactive | inactive | inactive | inactive | – | – | – | inactive | inactive | inactive | inhibition [7]: inactive |
| COC(=O)C(Br)CF (stereo not drawn) | inactive | inactive | inactive | 50 µg/mL (≈ 270 µM) | 100 µg/mL | 100 µg/mL (≈ 541 µM) | inactive | 9 µg/mL (≈ 48.7 µM) | 18 µg/mL | – | inactive | inactive | inactive | inactive | – | – | – | – | – | – | inhibition [7]: inactive; MIC [18]: 30 µg/mL |
| CCCCCOC(=O)/C=C\C(=O)OCCCCC | inactive | inactive | inactive | 10 µg/mL (≈ 39 µM) | 50 µg/mL | 30 µg/mL (≈ 117 µM) | inactive | – | – | inactive | inactive | inactive | inactive | inactive | 60 µg/mL | – | – | inactive | inactive | inactive | – |
